# Measurements published in ChEMBL document CHEMBL1123888, “Aldosterone antagonists. 2. Synthesis and biological activities of 11,12-dehydropregnane derivatives” (J Med Chem, 1987).
# Calls of active or inactive are those of the source. The rule behind the calls is not given here.
# Tests used:
# [1] = target: T1, Androgen receptor (Rattus norvegicus) (UniProt P15207); test: In vivo relative androgenic activity in Male Sprague-Dawley rats; assay type: functional, organism-based
# T1 sequence (whole entry): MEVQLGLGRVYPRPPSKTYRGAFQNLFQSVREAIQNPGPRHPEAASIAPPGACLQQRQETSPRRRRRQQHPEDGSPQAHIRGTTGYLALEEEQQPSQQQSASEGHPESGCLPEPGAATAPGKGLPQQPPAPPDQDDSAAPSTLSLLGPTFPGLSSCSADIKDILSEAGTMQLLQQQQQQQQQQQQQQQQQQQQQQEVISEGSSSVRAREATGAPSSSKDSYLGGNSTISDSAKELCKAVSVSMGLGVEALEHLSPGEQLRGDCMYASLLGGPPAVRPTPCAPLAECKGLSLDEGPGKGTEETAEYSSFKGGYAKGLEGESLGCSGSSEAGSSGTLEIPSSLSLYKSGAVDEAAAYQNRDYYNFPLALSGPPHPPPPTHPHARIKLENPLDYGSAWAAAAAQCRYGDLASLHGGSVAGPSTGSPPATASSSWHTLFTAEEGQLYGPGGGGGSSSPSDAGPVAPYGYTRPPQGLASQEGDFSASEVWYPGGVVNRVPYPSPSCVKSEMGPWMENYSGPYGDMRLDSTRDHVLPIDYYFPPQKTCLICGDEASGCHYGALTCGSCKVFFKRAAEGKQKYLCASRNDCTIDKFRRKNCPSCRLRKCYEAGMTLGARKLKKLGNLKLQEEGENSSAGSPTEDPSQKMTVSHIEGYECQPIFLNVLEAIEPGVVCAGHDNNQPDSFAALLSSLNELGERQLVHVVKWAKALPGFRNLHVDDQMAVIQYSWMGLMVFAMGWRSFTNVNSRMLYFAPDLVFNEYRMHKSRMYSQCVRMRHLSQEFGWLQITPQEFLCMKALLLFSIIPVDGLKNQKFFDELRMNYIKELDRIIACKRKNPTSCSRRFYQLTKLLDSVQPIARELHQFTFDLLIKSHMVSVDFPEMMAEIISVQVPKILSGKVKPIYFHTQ
# [2] = target: T1, Androgen receptor (Rattus norvegicus); test: Relative binding affinity against Androgen receptor in Male Sprague-Dawley rats
# Procedure, shortened: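 Rat ventral prostate cytosol from 4-8-week-old rats castrated 1 day earlier. Incubated with various competitor concentrations and about 1 nM [3H]DHT or [3H]methyltrienolone for 16-20 h at 0 °C. Bound and free steroid separated by dextran-coated charcoal.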
# [3] = target: T2, Mineralocorticoid receptor (Rattus norvegicus) (UniProt P22199); test: Antagonist activity against Mineralocorticoid receptor was determined after subcutaneous administration in Male Sprague Dawley rats; assay type: functional, organism-based
# T2 sequence (whole entry): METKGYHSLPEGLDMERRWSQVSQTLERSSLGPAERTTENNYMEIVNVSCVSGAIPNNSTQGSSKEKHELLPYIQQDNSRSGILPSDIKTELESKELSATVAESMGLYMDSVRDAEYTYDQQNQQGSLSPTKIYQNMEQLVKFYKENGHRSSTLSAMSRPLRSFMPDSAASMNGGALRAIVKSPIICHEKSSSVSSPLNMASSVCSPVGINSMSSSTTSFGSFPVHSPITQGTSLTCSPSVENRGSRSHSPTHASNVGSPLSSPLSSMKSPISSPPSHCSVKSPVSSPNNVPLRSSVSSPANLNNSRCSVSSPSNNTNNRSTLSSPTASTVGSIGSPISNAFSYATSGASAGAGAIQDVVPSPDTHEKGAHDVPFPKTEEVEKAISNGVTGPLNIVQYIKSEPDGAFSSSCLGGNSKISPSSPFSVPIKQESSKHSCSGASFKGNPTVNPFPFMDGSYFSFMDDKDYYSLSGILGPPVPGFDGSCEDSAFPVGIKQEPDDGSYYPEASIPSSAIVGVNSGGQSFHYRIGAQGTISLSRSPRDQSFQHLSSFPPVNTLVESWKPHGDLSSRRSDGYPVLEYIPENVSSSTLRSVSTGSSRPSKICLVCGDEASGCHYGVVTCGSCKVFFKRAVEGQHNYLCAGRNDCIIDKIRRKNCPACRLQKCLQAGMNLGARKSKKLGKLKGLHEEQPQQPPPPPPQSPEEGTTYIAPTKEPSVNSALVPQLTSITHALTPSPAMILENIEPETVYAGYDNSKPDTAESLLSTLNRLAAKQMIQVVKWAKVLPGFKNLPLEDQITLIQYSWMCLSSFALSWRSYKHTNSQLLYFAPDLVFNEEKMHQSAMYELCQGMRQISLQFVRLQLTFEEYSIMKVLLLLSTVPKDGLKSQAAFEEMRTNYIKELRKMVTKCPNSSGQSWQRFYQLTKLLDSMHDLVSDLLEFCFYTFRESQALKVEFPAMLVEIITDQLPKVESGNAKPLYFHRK
# Procedure, shortened: (§1)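 Male rats were bilaterally adrenalectomized (bioassay modified from Kagawa). Ald (1 µg/kg) was given sc, immediately followed by test compound in sesame oil sc or orally. Urine was collected from 2 to 6 h after steroid. Potency came from the urinary Na/K ratio of sample versus control, with 95% confidence limits.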
# [4] = target: T2, Mineralocorticoid receptor (Rattus norvegicus); test: Relative binding affinity to the rat mineralocorticoid receptor determined in rat renal cytosol using [3]Ald as ligand
# Procedure, shortened: (§2)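 Renal cytosol came from male Sprague-Dawley rats (4-8 weeks) adrenalectomized bilaterally 1 or 2 days earlier. It was incubated with various competitor concentrations and about 1 nM [3H]Ald for 42-48 h at 0 °C or 100-120 min at 25 °C. Bound and free steroid were separated by DCC.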
# Rattus norvegicus = species on record: Rattus norvegicus; test: Displacement of [3H]promegestone from progestin receptor of rat uterine cytosol at 0 degree Centigrade
# Procedure, shortened: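 Uteri from estradiol-primed rats supplied the cytosol. It was incubated with various competitor concentrations and about 1 nM [3H]promegestone for 16-20 h at 0 °C. Bound and free steroid were separated by DCC. RBA (progesterone = 100%) = 100 × ratio of the 50%-inhibition concentrations of standard and competitor.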
# [5] = target: T2, Mineralocorticoid receptor (Rattus norvegicus); test: Displacement of [3]Aldosterone from mineralocorticoid receptor of rat renal cytosol at 0 degree Centigrade; procedure, shortened: as §2
# [6] = target: T2, Mineralocorticoid receptor (Rattus norvegicus); test: Relative binding affinity against mineralocorticoid receptor determined in rat renal cytosol using [3]Ald as ligand; procedure, shortened: as §2
# [7] = target: T3, Progesterone receptor (Rattus norvegicus) (UniProt Q63449); test: Relative binding affinity against progesterone receptor determined in rat […] cytosol using [3H]DHT as ligand
# T3 sequence (whole entry): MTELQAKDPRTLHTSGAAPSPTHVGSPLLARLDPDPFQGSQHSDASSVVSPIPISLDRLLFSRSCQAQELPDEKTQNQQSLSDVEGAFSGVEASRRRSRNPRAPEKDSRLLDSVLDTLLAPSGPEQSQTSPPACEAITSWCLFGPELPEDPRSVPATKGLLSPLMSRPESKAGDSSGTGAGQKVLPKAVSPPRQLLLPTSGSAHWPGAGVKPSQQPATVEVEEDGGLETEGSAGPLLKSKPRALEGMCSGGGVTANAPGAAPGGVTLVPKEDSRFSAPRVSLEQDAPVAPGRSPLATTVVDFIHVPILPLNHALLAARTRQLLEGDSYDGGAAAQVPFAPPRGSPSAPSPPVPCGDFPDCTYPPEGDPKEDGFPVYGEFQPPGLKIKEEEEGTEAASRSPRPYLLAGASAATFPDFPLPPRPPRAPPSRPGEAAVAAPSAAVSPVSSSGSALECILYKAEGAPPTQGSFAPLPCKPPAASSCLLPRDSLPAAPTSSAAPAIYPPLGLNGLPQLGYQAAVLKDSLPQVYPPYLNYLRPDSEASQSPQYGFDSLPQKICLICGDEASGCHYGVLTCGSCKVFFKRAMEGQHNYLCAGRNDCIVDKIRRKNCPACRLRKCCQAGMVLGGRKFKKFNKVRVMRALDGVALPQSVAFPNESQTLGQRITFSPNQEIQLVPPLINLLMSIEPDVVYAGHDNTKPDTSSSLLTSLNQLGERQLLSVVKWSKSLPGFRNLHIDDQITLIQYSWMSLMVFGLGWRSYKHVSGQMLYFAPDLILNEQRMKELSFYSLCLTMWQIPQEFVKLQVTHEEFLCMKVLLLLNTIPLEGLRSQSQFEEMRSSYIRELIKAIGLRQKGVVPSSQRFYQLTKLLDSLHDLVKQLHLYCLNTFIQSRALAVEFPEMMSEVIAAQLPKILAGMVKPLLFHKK
# [8] = target: T3, Progesterone receptor (Rattus norvegicus); test: Relative binding affinity against progesterone receptor in […]
# [9] = target: T3, Progesterone receptor (Rattus norvegicus); test: In vivo relative Progestational activity in Male Sprague-Dawley rats was determined.; assay type: functional, organism-based
# [10] = target: T2, Mineralocorticoid receptor (Rattus norvegicus); test: Relative binding affinity against Mineralocorticoid receptor in Male Sprague-Dawley rats; procedure, shortened: as §2
# [11] = target: T2, Mineralocorticoid receptor (Rattus norvegicus); test: In vivo relative Mineralocorticoid activity in Male Sprague-Dawley rats; assay type: functional, organism-based
# [12] = target: T2, Mineralocorticoid receptor (Rattus norvegicus); test: Antagonist activity against Mineralocorticoid receptor after subcutaneous administration in Male Sprague Dawley rats; (+) =positive; assay type: functional, organism-based; settings: filed as antagonist; procedure, shortened: as §1
structure (smiles),measurement,setting,value
CC12CCC(=O)C=C1CCC1C2C=CC2(C)C(O)CCC12 (stereo not given),Relative activity,[1],0.7
same,relative binding affinity (RBA),[2],120
CC12CCC(=O)C=C1C[C@@H](SC(=O)c1ccccc1)C1C2C=CC2(C)C1CC[C@@]21CCC(=O)O1 (stereo not given in full),Activity,[3],inactive
same,RBA,[4],18%
same,RBA,Rattus norvegicus,25%
same,RBA,[5],11%
CC12C=CC(=O)C=C1CCC1C2C=CC2(C)C1C1CC1[C@@]21CCC(=O)O1 (stereo not given in full),RBA,[4],440%
same,RBA,[6],220%
CC(=O)S[C@@H]1CC2=CC(=O)CCC2(C)C2C=CC3(C)C(C4CC4[C@@]34CCC(=O)O4)C21 (stereo not given in full),Activity,[3],inactive
same,RBA,[4],> 1000%
same,RBA,[7],89%
same,RBA,[6],370%
C[C@]12CC[C@H]3[C@@H](CCC4CC(=O)CC[C@@H]43)[C@@H]1CC[C@@H]2O (stereo not given in full),Relative activity,[1],0.1
same,relative binding affinity (RBA),[2],59
CC(=O)[C@H]1CC[C@H]2[C@@H]3CCC4=CC(=O)CC[C@]4(C)[C@H]3C=C[C@]12C,relative binding affinity (RBA),[8],220
same,Relative activity,[9],3
CC12C=CC3C(CCC4CC(=O)CCC43C)C1CCC2O (stereo not given),Relative activity,[1],1
same,relative binding affinity (RBA),[2],81
CC12CCC(=O)C=C1CCC1C2C=CC2(C)C(C(=O)CO)CCC12 (stereo not given),relative binding affinity (RBA),[10],150
same,Relative activity,[11],1
CC(=O)[C@H]1CC[C@H]2[C@@H]3CCC4=CC(=O)CC[C@@H]4[C@H]3CC[C@]12C,relative binding affinity (RBA),[8],650
same,Relative activity,[9],10.7
CC12CCC(=O)C=C1C=CC1C2C=CC2(C)C1C1CC1[C@@]21CCC(=O)O1 (stereo not given in full),Activity,[3],inactive
same,RBA,[4],320%
same,RBA,[7],210%
same,RBA,[5],290%
CC(C)(C)C(=O)S[C@@H]1CC2=CC(=O)CCC2(C)C2C=CC3(C)C(CC[C@@]34CCC(=O)O4)C21 (stereo not given in full),RBA,[4],42%
same,Activity,[12],Antagonist
same,RBA,[7],38%
same,RBA,[5],46%
